Drawing on ChEMBL document CHEMBL1137261, “Structural insights into the ATP binding pocket of the anaplastic lymphoma kinase by site-directed mutagenesis, inhibitor binding analysis, and homology modeling” (J Med Chem, 2006), this text covers Activity and IC50 for 3 compounds.

pIC50: −log10 of the molar value. The source made the active and inactive calls. The calls are words filed in the database; no cut-off is given here.

The test system of assay [1] is BaF3. Description: Induction of cell death of murine BaF3 cells expressing NPM/ALK L256T mutant by trypan blue exclusion assay. The format is functional, cell-based. As to conditions: Mus musculus.
For assay [2], the system named is BaF3. Description: Antiproliferative activity against murine BaF3 cells expressing wild type NPM/ALK by [3H]thymidine uptake assay. The format is functional, cell-based. As to conditions: Mus musculus. In short, it runs like this: (§1)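 IL-3-independent BaF3 clones stably transfected (electroporation, G418 selection) with human NPM/ALK, WT or L256T; RPMI 1640 + 10% FBS, 37 °C, 5% CO2. Seeded 10^4/well, exposed to inhibitor (0-4 µM range in figure) or vehicle for 8-48 h; 3[H]-thymidine uptake.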

In assay [3] the test system is BaF3. Description: Antiproliferative activity against murine BaF3 cells expressing NPM/ALK L256T mutant by [3H]thymidine uptake assay. Format: functional, cell-based. The settings on record: Mus musculus. Put shortly:
as §1

Assay [4] addresses T1, NPM/ALK (Nucleophosmin/ALK tyrosine kinase receptor) (Homo sapiens, UniProt P06748+Q9UM73, L256T). In words: Inhibition of NPM/ALK L256T mutant autophosphorylation activity in BaF3 cells by antiphosphotyrosine immunoblotting assay. The format is cell-based. (In western blotting, separated proteins are transferred to a membrane and probed.)
Assay [5] has as its target T1, NPM/ALK (Nucleophosmin/ALK tyrosine kinase receptor). In words: Inhibition of NPM/ALK L256T mutant kinase activity in BaF3 cells by radioenzymatic assay. The format is cell-based.
The target of assay [6] is T2, NPM/ALK (Nucleophosmin/ALK tyrosine kinase receptor) (Homo sapiens, UniProt Q9UM73). In words: Inhibition of wild type NPM/ALK kinase activity in BaF3 cells by radioenzymatic assay. Format: cell-based.
For assay [7], the target named is T2, NPM/ALK (Nucleophosmin/ALK tyrosine kinase receptor). Description: Inhibition of wild type NPM/ALK autophosphorylation activity in BaF3 cells by antiphosphotyrosine immunoblotting assay. Format: cell-based.

T2 sequence (Q9UM73 whole entry): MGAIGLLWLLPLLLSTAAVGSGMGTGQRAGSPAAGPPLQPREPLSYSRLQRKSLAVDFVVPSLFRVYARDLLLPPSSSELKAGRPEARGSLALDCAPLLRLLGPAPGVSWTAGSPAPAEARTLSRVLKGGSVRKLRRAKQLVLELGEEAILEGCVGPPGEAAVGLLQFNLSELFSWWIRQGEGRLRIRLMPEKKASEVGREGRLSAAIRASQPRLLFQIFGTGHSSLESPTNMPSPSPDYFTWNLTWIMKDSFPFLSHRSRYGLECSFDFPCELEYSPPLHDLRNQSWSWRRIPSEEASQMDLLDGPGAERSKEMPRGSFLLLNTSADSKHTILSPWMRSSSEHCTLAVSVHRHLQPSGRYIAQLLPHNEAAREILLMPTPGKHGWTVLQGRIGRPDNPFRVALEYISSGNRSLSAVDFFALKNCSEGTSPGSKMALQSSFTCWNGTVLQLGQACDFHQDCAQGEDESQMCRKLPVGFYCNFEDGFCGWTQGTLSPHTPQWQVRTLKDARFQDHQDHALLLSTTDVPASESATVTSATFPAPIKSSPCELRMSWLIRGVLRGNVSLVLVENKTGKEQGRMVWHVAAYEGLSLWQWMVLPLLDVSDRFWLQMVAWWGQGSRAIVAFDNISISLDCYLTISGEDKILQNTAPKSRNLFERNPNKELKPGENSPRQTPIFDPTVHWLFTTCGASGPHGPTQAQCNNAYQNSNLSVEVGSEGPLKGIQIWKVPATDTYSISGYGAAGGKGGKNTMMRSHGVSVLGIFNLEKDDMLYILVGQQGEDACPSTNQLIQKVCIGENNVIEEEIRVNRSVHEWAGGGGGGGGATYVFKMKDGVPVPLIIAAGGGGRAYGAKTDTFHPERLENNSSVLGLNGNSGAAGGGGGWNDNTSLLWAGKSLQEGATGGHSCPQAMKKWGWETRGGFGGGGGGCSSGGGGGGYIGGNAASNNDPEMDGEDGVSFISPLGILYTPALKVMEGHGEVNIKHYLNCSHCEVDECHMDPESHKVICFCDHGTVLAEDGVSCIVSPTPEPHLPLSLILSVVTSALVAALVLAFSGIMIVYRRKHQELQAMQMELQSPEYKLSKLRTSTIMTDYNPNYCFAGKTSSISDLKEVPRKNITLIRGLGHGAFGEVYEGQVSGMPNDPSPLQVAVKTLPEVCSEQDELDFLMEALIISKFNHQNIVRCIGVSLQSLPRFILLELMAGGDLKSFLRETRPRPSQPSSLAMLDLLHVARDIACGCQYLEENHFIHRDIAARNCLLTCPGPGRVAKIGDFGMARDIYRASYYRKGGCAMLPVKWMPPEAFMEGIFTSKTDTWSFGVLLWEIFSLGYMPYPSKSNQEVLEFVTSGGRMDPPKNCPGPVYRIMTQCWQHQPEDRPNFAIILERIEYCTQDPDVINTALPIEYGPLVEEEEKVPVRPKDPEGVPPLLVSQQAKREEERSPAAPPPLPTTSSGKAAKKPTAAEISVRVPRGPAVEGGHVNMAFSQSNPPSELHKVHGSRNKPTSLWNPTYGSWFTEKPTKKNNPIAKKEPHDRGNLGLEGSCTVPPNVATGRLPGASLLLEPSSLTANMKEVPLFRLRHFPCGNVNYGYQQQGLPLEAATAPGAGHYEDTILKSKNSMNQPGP
T2 sequence (P06748 whole entry, further chain): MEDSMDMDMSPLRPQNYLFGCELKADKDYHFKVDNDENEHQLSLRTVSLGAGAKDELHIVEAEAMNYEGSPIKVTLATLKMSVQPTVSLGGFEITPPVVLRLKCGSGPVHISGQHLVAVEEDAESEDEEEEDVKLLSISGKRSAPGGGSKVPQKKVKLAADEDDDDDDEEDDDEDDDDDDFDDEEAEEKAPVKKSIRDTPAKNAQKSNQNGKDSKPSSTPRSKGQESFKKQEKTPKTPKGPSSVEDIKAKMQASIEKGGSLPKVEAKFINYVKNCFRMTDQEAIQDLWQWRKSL
T1 sequence (P06748 whole entry, stated change not applied): as the sequence (P06748 whole entry, further chain) above
T1 sequence (Q9UM73 19-1620 L256T limits assumed, stated change not applied): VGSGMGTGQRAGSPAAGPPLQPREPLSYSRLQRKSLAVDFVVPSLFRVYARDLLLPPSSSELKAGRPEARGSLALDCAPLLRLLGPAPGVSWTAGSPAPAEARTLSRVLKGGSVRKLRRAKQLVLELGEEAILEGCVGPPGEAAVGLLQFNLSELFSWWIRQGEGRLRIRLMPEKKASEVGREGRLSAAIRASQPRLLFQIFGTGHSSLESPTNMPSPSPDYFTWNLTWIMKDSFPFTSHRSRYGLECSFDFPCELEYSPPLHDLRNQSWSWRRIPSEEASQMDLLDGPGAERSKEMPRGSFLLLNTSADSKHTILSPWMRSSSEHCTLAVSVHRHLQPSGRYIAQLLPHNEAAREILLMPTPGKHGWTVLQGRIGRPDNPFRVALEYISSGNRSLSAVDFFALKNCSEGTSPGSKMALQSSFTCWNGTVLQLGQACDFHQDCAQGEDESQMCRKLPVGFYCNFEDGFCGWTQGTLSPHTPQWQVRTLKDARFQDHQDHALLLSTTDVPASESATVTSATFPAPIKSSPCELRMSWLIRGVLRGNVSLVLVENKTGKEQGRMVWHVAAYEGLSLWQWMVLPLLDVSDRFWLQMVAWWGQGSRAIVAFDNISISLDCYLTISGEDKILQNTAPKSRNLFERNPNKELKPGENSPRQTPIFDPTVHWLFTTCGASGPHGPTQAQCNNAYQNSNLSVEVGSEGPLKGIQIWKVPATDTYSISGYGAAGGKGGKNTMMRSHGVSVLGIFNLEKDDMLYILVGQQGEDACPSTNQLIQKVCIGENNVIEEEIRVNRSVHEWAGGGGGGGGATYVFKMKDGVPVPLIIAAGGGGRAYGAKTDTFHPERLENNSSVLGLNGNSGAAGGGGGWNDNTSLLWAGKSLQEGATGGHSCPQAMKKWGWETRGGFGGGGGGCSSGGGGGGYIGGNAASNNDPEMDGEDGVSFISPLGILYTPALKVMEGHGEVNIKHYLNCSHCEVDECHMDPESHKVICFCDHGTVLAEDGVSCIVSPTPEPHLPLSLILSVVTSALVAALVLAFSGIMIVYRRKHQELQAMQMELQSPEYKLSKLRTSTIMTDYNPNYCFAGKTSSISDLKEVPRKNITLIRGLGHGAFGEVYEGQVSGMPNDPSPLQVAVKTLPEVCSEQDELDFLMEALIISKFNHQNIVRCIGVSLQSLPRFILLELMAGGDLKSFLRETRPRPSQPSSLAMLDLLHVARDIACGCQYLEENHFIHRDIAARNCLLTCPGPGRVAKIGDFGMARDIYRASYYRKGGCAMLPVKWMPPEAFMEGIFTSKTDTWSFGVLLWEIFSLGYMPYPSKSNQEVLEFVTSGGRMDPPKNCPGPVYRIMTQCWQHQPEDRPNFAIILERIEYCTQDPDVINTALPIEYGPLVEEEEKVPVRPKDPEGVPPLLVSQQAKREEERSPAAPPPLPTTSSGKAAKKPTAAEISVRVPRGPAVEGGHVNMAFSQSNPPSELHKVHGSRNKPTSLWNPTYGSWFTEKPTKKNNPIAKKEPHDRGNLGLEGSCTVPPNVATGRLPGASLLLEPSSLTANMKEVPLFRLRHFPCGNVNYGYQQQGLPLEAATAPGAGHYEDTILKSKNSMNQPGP

Take `CSc1cccc(Nc2ncc3cc(-c4c(Cl)cccc4Cl)c(=O)n(C)c3n2)c1`: the result in the assay on BaF3 [1] was Active. In addition, the pIC50 in the assay on BaF3 [2] is 5.70; in the assay with BaF3 [3], 5.74.
Consider `COc1cc(Nc2c(C#N)cnc3cc(OCCCN4CCN(C)CC4)c(OC)cc23)c(Cl)cc1Cl` [BOSUTINIB], for which the result in the assay on BaF3 [1] was Active. In addition, the negative logarithm of the IC50 (pIC50) in assay [4] was 6.70; in assay [5], 6.82; in assay [6] it was below 5.00; in assay [7] it was below 4.70; in the assay on BaF3 [2], 6.00; in the assay with BaF3 [3], 6.70.
`Cc1ccc(NC(=O)c2ccc(CN3CCN(C)CC3)cc2)cc1Nc1nccc(-c2cccnc2)n1` [IMATINIB]: the values for the negative logarithm of the IC50 (pIC50) in the assay on BaF3 [2] and in the assay on BaF3 [3] were 5.15 and 5.04, respectively.

For orientation: pIC50 means the IC50 on a negative log10 scale, so that one unit is a factor of ten.
